Results taken from ChEMBL document CHEMBL1121783, “Potential inhibitors of nucleotide biosynthesis. 1. Nitrosoureidonucleosides. 2” (J Med Chem, 1981).
Blank lines part the entries; values can stand above or below the molecule they belong to. Active and inactive are the calls of the source. The rule behind the calls is not given here.

Columns and labels:
[1] = Half-life in pH 7 phosphate buffer by using high-performance LC method
[2] = test system: HEp-2; experiment: Growth, % of control, at a dose of 20 ug/ml against growth of H.Ep.-2 cells; 75-80%; conditions: Homo sapiens
[3] = Half-life in pH 7 phosphate buffer by using high-performance LC method; remark: listed apart in the source
[4] = test system: P388; experiment: Activity at a dose of 200 mg/kg for 9 days against P388 leukemia cells; type: functional; conditions: Mus musculus, P388, 216 h
In short: (§1)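 P388 leukemia test: the compound was given daily for 9 days at 200 or 400 mg/kg. Activity is reported as percent increase in life span (ILS).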

[5] = test system: P388; experiment: Activity at a dose of 400 mg/kg against P388 leukemia cells; type: functional; conditions: Mus musculus
In short: as §1

[6] = test system: HEp-2; experiment: Growth, % of control, at a dose of 20 ug/ml against growth of H.Ep.-2 cells; 75-80%; conditions: Homo sapiens; remark: listed apart in the source
[7] = test system: Nucleic Acid; experiment: Percent inhibitory activity dose at 100 ug/mL to inhibit the incorporation of hypoxanthine and gaunine in DNA; type: functional
[8] = Activity against hypoxanthine phosphoribosyltransferase; Not significant; type: functional
[9] = test system: Nucleic Acid; experiment: Percent inhibitory activity dose at 100 ug/mL to inhibit the incorporation of hypoxanthine and gaunine in RNA; type: functional
[10] = test system: P388; experiment: Activity against P388 leukemia cells; Inactive; type: functional; conditions: Mus musculus
In short: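 In vivo P388 leukemia model; compound given daily for 9 days; activity scored as percent increase in life span (ILS).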

[11] = Half-life in pH 7 phosphate buffer by using high-performance LC method; remark: listed apart in the source
[12] = Half-life in plasma by using UV method; type: ADME, cell-free

Structure (SMILES): CN(N=O)C(N)=O [N-METHYL-N-NITROSUREA]
half-life [3]: 0.12 h

Structure (SMILES): CN(N=O)C(=O)NCCNC(=O)[C@H]1OC(n2ccc(=O)[nH]c2=O)[C@H](O)[C@@H]1O (some centres not stated)
ILS at 200 mg/kg [4]: 28%
ILS at 400 mg/kg [5]: 26%
half-life [1]: 17 h

Structure (SMILES): CNC(=O)NCCNC(=O)[C@H]1OC(n2cnc3c(O)ncnc32)[C@H](O)[C@@H]1O (some centres not stated)
growth, % of control at 20 µg/mL [6]: 75%

Structure (SMILES): O=NN(CCCl)C(=O)NC1CCCCC1 [LOMUSTINE]
half-life [3]: 0.88 h

Structure (SMILES): CNC(=O)NCCNC(=O)C1OC(n2cc(C)c(=O)[nH]c2=O)CC1O (configuration not stated)
growth, % of control at 20 µg/mL [6]: 75%

Now from value to molecule, other results behind:

half-life [1]: 8 h
Structure (SMILES): O=NN(CCNC(=O)[C@H]1OC(n2ccc(=O)[nH]c2=O)[C@H](O)[C@@H]1O)C(=O)NC1CCCCC1 (some centres not stated)
growth, % of control at 20 µg/mL [2]: 75%

half-life [3]: 12 h
Structure (SMILES): O=NN(CCNC(=O)[C@H]1OC(n2cnc3c(O)ncnc32)[C@H](O)[C@@H]1O)C(=O)NC1CCCCC1 (some centres not stated)

half-life [3]: 29 h
Structure (SMILES): Cc1cn(C2CC(O)C(C(=O)NCCNC(=O)N(C)N=O)O2)c(=O)[nH]c1=O (configuration not stated)

inhibition [8]: inactive
half-life [11]: 127 h
Structure (SMILES): CN(N=O)C(=O)NCCNC(=O)[C@H]1OC(n2cnc3c(O)ncnc32)[C@H](O)[C@@H]1O (some centres not stated)
inhibition [7]: 35%
inhibition [9]: 61%
inhibition [10]: inactive

half-life [12]: 11 h
Structure (SMILES): Cc1cn(C2C[C@H](O)[C@@H](C(=O)NCCN(N=O)C(=O)NC3CCCCC3)O2)c(=O)[nH]c1=O (some centres not stated)
